Holding throughout (format): ADME, organism-based
Holding throughout (parameters): dose 16 mg/kg, route intravenous
Common to all, as to details: in vivo

The nature of series [1]: Drug uptake in Wistar rat Kidney endothelium cells obtained after tissue digestion with 0.04% protease digestion for 15 mins to 2 hrs mins at 4 or 16 mg/kg, iv after 12 hrs post dose by light-microscopic immunocytochemistry. The essentials:
(§1)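 Male Wistar rats (200–250 g) received a single tail-vein gentamicin dose (3 per time group), with saline-injected rats as controls. Under pentobarbital, rats were perfused with PBS, then 2% glutaraldehyde in 10 mM phosphate (pH 7.2), and kidneys postfixed overnight at 4°C. Paraffin sections (5 μm) were treated with 6% H₂O₂, 1.0% NaBH₄ and 1 N HCl, then protease at 30°C. Staining used rabbit anti-GM serum 1:5,000 (overnight, 4°C), then HRP anti-rabbit IgG with DAB.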

Series [2] is described as follows: Drug uptake in Wistar rat Kidney glomeruli cells obtained after tissue digestion with 0.04% protease digestion for 15 mins to 2 hrs mins at 4 or 16 mg/kg, iv after 12 hrs post dose by light-microscopic immunocytochemistry. The essentials:
as §1

Series [3] is described as follows: Drug uptake in Wistar rat kidney collecting duct cells obtained after tissue digestion with 0.04% protease digestion for 15 mins at 4 or 16 mg/kg, iv after 12 hrs post dose by light-microscopic immunocytochemistry. The essentials: as §1
Series [4] can be described thus: Drug uptake in Wistar rat Kidney Henle's loop cells obtained after tissue digestion with 0.04% protease digestion for 15 mins to 2 hrs mins at 4 or 16 mg/kg, iv after 12 hrs post dose by light-microscopic immunocytochemistry. Put shortly: as §1
Series [5] is described as follows: Drug uptake in Wistar rat kidney proximal tubule S1 obtained after tissue digestion with 0.04% protease digestion for 2 hrs mins at 4 or 16 mg/kg, iv after 12 hrs post dose by light-microscopic immunocytochemistry. The essentials:
as §1

Series [6] is described as follows: Drug uptake in Wistar rat kidney collecting duct cells obtained after tissue digestion with 0.04% protease digestion for 2 hrs at 4 or 16 mg/kg, iv after 12 hrs post dose by light-microscopic immunocytochemistry. The essentials:
as §1

Series [7] can be described thus: Drug uptake in Wistar rat kidney collecting duct cells obtained after tissue digestion with 0.04% protease digestion for 30 mins at 4 or 16 mg/kg, iv after 12 hrs post dose by light-microscopic immunocytochemistry. Put shortly:
as §1

Series [8] is described as follows: Drug uptake in cytoplasm of Wistar rat kidney distal tubule cells obtained after tissue digestion with 0.04% protease digestion for 15 mins at 4 or 16 mg/kg, iv after 12 hrs post dose by light-microscopic immunocytochemistry. Put shortly: as §1
A short description of series [9]: Drug uptake in Wistar rat Kidney endothelium cells obtained after tissue digestion with 0.04% protease digestion for 15 mins to 60 mins at 4 or 16 mg/kg, iv after 1 hrs post dose by light-microscopic immunocytochemistry. Put shortly:
as §1

Series [10] can be described thus: Drug uptake in Wistar rat Kidney endothelium cells obtained after tissue digestion with 0.04% protease digestion for 2 hrs mins at 4 or 16 mg/kg, iv after 1 hrs post dose by light-microscopic immunocytochemistry. Put shortly:
as §1

Series [11] can be described thus: Drug uptake in cytoplasm of Wistar rat kidney distal tubule cells obtained after tissue digestion with 0.04% protease digestion for 2 hrs at 4 or 16 mg/kg, iv after 12 hrs post dose by light-microscopic immunocytochemistry. Put shortly:
as §1

Series [12] can be described thus: Drug uptake in nuclei of Wistar rat kidney distal tubule cells obtained after tissue digestion with 0.04% protease digestion for 15 mins at 4 or 16 mg/kg, iv after 12 hrs post dose by light-microscopic immunocytochemistry. The essentials:
as §1

Series [13] is described as follows: Drug uptake in Wistar rat kidney proximal tubule […] cells obtained after tissue digestion with 0.04% protease digestion for 15 mins at 4 or 16 mg/kg, iv after 12 hrs post dose by light-microscopic immunocytochemistry. The essentials:
as §1

Series [14] is described as follows: Drug uptake in Wistar rat kidney proximal tubule S2 obtained after tissue digestion with 0.04% protease digestion for 2 hrs mins at 4 or 16 mg/kg, iv after 12 hrs post dose by light-microscopic immunocytochemistry. The essentials:
as §1

Regarding GENTAMICIN, the Drug uptake result in series [1] was “Not Active”; in series [2], “Not Active”; in series [3], “Active”; in [4] it was “Not Active”; in series [5], “Active”; in series [6], “Not Active”. Besides, the Drug uptake entry in [7] is reported as “Active”; in series [8] it was “Active”; in [9] it was “Active”; in [10], “Not Active”; in series [11], “Not Active”; in series [12], “Active”. Further, the Drug uptake entry is on record as “Not Active” in series [13] and “Active” in series [14].

Source of the values: ChEMBL document CHEMBL1671656, “Light-microscopic immunocytochemistry for gentamicin and its use for studying uptake of the drug in kidney” (Antimicrob Agents Chemother, 2009).
